Measurements as given in ChEMBL document CHEMBL4732162, “Design, synthesis and evaluation of novel ErbB/HDAC multitargeted inhibitors with selectivity in EGFR mutant cell lines” (Eur J Med Chem, 2021).
Calls of active or inactive are those of the source. The rule behind the calls is not given here.

Key:
[1] = test system: A-431; experiment: Antiproliferative activity against human A431 cells incubated for 72 hrs by MTT assay; format: functional, cell-based; settings: A-431, 72 h
[2] = biological target: Epidermal growth factor receptor (Homo sapiens, UniProt P00533, L858R/T790M); experiment: Inhibition of EGFR L858R/T790M (unknown origin) by mobility shift assay
[3] = biological target: T1, Epidermal growth factor receptor (Homo sapiens, UniProt P00533); experiment: Inhibition of EGFR (unknown origin) by mobility shift assay
[4] = biological target: T1, Epidermal growth factor receptor; experiment: Inhibition of EGFR in human NCI-H1975 cells assessed as reduction in EGFR phosphorylation at Tyr-1173 residues after 48 hrs by Western blot analysis; format: cell-based; settings: dose 0.5-5 µM
Summary of the method: (§1)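 Cells were treated with compound for 48 h and lysed on ice for 30 min in RIPA buffer with protease and phosphatase inhibitors. Lysates were cleared at 14000 g, 4 °C, and protein quantified by BCA. Samples were boiled in loading buffer, run on 10–12% SDS-PAGE and transferred to PVDF. Membranes were blocked 2 h, incubated in primary antibody overnight at 4 °C, then in secondary antibody 2 h at room temperature.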

[5] = test system: NCI-H1975; experiment: Induction of apoptosis in human NCI-H1975 cells assessed as late apoptotic cells at 0.5 uM incubated for 48 hrs by propidium iodide and annexin-V FITC staining based flow cytometry (Rvb =4.20 %); format: functional
[6] = test system: NCI-H1975; experiment: Induction of apoptosis in human NCI-H1975 cells assessed as viable cells at 0.5 uM incubated for 48 hrs by propidium iodide and annexin-V FITC staining based flow cytometry (Rvb =88.95% ); format: functional; settings: read-out: Activity
[7] = test system: NCI-H1975; experiment: Induction of apoptosis in human NCI-H1975 cells assessed as late apoptotic cells at 2.5 uM incubated for 48 hrs by propidium iodide and annexin-V FITC staining based flow cytometry (Rvb =4.20 %); format: functional
[8] = test system: NCI-H1975; experiment: Induction of apoptosis in human NCI-H1975 cells assessed as necrotic cells at 2.5 uM incubated for 48 hrs by propidium iodide and annexin-V FITC staining based flow cytometry (Rvb =0.18% ); format: functional
[9] = test system: NCI-H1975; experiment: Induction of apoptosis in human NCI-H1975 cells assessed as late apoptotic cells at 5 uM incubated for 48 hrs by propidium iodide and annexin-V FITC staining based flow cytometry (Rvb =4.20 %); format: functional
[10] = test system: NCI-H1975; experiment: Induction of apoptosis in human NCI-H1975 cells assessed as viable cells at 5 uM incubated for 48 hrs by propidium iodide and annexin-V FITC staining based flow cytometry (Rvb =88.95% ); format: functional; settings: read-out: Activity
[11] = biological target: Histone deacetylase (Homo sapiens) (UniProt Q13547+O15379+Q9UBN7+Q92769+Q9UQL6+Q8WUI4+Q9BY41+Q96DB2+P56524+Q9UKV0+Q969S8); experiment: Inhibition of HDAC in human A431 cells assessed as increase in histone H3 acetylation at 0.5 to 5 uM after 48 hrs by Western blot analysis; format: cell-based; settings: A-431, dose 0.5-5 µM; summary of the method: as §1
[12] = test system: NCI-H1975; experiment: Induction of apoptosis in human NCI-H1975 cells assessed as increase in cleaved-caspase 3 level at 0.5 to 5 uM after 48 hrs by Western blot analysis; format: functional, cell-based; settings: dose 0.5-5 µM; summary of the method: as §1

T1 sequence (P00533 whole entry): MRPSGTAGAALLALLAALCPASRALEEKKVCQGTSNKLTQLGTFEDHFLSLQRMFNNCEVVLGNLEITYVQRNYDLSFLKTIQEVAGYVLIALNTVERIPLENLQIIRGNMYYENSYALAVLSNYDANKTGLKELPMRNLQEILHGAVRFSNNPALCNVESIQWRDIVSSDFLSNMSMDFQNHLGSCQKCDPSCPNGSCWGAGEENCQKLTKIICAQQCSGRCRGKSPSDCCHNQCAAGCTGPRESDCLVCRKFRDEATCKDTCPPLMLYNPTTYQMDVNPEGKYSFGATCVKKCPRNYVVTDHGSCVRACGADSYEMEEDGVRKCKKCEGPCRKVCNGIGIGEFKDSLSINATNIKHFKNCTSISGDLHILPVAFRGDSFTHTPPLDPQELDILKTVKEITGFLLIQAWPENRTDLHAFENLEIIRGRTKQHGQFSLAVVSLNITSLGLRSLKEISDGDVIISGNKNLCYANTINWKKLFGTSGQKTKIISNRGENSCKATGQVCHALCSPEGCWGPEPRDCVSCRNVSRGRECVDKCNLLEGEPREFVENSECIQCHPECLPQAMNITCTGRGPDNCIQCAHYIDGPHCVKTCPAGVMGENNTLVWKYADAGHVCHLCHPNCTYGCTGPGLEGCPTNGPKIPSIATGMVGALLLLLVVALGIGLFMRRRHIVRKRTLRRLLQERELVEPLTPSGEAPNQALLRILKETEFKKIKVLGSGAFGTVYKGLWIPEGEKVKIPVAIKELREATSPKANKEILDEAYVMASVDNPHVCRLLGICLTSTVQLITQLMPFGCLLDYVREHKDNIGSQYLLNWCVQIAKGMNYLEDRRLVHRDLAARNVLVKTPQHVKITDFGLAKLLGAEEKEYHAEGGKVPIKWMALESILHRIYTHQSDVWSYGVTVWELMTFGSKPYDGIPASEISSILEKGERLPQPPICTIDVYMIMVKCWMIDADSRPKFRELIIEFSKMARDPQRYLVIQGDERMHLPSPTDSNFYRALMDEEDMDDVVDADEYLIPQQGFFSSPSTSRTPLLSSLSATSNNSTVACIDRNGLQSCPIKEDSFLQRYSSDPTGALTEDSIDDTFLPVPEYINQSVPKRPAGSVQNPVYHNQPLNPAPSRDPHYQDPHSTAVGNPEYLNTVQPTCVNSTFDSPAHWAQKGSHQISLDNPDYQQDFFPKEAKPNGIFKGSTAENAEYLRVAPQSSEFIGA
Epidermal growth factor receptor (Homo sapiens, UniProt P00533, L858R/T790M), sequence (P00533 25-1210 T790M/L858R limits assumed): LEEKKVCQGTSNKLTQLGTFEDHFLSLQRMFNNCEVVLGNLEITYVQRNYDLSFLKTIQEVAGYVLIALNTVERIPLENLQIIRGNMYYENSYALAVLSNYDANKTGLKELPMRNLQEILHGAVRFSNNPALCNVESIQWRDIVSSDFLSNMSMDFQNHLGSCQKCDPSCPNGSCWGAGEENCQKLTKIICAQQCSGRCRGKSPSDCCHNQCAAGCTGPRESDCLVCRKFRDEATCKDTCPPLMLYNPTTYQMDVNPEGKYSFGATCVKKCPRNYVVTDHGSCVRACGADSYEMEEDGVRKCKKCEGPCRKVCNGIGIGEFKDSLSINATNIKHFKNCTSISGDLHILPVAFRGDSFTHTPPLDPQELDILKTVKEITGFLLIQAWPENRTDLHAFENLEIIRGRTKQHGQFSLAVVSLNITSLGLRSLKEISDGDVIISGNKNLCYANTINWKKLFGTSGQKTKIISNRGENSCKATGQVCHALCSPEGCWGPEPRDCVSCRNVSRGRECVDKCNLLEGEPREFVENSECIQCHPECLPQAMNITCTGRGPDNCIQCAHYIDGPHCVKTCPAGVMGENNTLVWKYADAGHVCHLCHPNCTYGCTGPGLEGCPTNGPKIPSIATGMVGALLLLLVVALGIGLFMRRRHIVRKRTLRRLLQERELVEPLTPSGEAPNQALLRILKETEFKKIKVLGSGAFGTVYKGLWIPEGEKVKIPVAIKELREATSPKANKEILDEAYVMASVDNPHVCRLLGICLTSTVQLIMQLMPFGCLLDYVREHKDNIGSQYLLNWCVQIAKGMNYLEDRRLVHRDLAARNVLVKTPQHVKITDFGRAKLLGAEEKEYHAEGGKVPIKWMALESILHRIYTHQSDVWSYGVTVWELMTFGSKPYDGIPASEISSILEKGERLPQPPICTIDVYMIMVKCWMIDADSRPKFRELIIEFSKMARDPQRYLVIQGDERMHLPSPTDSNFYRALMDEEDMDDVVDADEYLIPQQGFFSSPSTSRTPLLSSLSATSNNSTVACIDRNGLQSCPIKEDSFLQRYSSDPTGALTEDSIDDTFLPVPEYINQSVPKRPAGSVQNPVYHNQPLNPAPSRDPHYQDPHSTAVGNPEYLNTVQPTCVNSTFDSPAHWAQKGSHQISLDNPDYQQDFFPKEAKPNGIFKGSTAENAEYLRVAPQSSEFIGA

IC50 [1]: 20600 nM
IC50 [2]: 1.5 nM
IC50 [3]: 0.35 nM
inhibition [4]: Dose-dependent effect
inhibition [11]: Active
SMILES: C=CC(=O)Nc1cc2c(Nc3ccc(F)c(Cl)c3)ncnc2cc1OCc1cn(CCCC(=O)NO)nn1
Activity [5]: 13.07%
viability at 0.5 µM [6]: 62.6%
Activity [7]: 14.3%
Activity [8]: 0.36%
Activity [9]: 18.07%
viability at 5 µM [10]: 46.1%
Activity [12]: Active
